High-throughput results: PubChem, several laboratories
Lmaj promast: inhibitors of Leishmania major promastigote growth. Leishmania major promastigotes, resazurin fluorescence viability. inhibition, % at 10 µM. 9% of 200,000 active; in the data active = inhibition above about 50%;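 note: promastigotes grown with compound for 44 hours at 28 °C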
Diaph act CS: counter-screen for diaphorase-based assays: diaphorase activators and chemical reducers; Diaphorase/resazurin coupled assay, resorufin fluorescence, 16 min; active compounds read high; 1 = vehicle wells, 0 = NADH-free wells; activation factor at 20 µM; 0.005% of 190,000 active; AID 1229;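 active = diaphorase activity raised at least twofold by the compound at 20 µM; inactive = activation factor below 2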
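Material: purified diaphorase enzyme from Clostridium kluyveri / Medium: HEPES pH 7.4 buffer with MgCl2 and Tween 20 / Schedule: enzyme reaction of 16 min at room temperature / Measured by: resorufin fluorescence, excitation 544 nm, emission 590 nm / Evaluation: rise in resorufin formation, marking diaphorase activation or chemical reduction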
ROMK mod: modulators of human ROMK potassium channel. P48048. Tet-inducible ROMK, thallium flux fluorescence; actives lie on both sides. B-score at 10 µM. 2% of 130,000 active. AID 1918;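 active = signal ratio slope over the read window, or its plate-corrected B-score, at least 3 SD from the plate mean, either direction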;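 note: B-score of the F/F0 ratio slope over 7 to 12 s after thallium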
Target sequence (P48048 whole entry, looked up): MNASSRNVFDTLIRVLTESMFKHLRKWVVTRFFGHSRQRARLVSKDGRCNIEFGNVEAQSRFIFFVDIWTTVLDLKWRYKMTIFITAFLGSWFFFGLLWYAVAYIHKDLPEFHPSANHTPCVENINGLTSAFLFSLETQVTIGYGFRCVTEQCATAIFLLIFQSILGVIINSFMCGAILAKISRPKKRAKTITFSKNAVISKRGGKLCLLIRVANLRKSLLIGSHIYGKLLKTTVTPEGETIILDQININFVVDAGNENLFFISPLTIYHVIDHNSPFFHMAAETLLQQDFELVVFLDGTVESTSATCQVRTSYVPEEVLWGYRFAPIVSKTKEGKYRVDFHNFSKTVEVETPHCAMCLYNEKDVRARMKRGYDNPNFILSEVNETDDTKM
KCC2 mod: KCC2 (human) Cl- transport modulation | Q9H2X9 | KCC2 cells, thallium flux FluoZin-2 fluorescence | B-score of Tl+ flux slope (higher = more flux/activation; lower = inhibition) at 10 µM | 2.2% of 190,000 active | AID 1456;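 active = thallium flux slope and its plate-corrected score both differing from the plate sample mean at a set confidence after two filtering rounds, in either direction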;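 note: slope of fluorescence scaled to starting intensity during 10 to 20 s after thallium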
WT yeast gro inh: growth inhibition of WT yeast, mitochondrial fusion screen. mitochondrial fusion phenotypic screen, WT strain. inhibition, % at 10 µM. 2.1% of 190,000 active. AID 1362; in the data active = inhibition above about 58%; tested in S. cerevisiae
Diaphorase inh: inhibits diaphorase or chemically oxidizes, flagging diaphorase assay artifacts. diaphorase resazurin-to-resorufin fluorescence, NADH, 16 min; bacterial (C. kluyveri) enzyme, not human. inhibition, % at 20 µM. 0.69% of 190,000 active. AID 1217;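 active = primary screen inhibition at 20 µM above a set limit, cut at about 50% in these data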
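controls = No-NADH positive control and DMSO neutral control | system = Clostridium kluyveri diaphorase enzyme | timing = reaction incubation of 16 min at room temperature | signal = resorufin fluorescence 544/590 nm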
A number is an active result; n = inactive; x = no result shown. Compounds with a hit are over-represented: about 12% of the library has one in this group of screens.

SMILES	Lmaj promast	Diaph act CS	ROMK mod	KCC2 mod	WT yeast gro inh	Diaphorase inh
CCN(CC)S(=O)(=O)c1cccc(NC(=O)c2cc(=O)[nH]c3ccccc23)c1	n	n	x	n	n	n
CCCCn1c(=O)[nH]c(=O)c2c1nc(-c1ccc3ccccc3c1)n2CC	n	n	n	n	n	n
CCN(CC)C(=S)Nc1ccc([N+](=O)[O-])cc1	59.2	n	n	n	n	n
Cc1ccc(CN2C(=O)c3ccccc3NC23CCN(Cc2ccccc2)CC3)cc1	96.1	n	x	n	n	n
CN(Cc1ccccc1)C(=O)Cn1c(=O)oc2cc(S(=O)(=O)N3CCCC3)ccc21	100	n	x	x	n	n
Oc1ccc(N2CCN(C(c3cccnc3)c3nnnn3Cc3ccccc3)CC2)cc1 (stereo not given)	64.8	n	n	n	n	n
Cc1cc(C)nc(NS(=O)(=O)c2ccc(N3C(=O)C4C5C=CC(C5)C4C3=O)cc2)n1 (stereo not given)	n	n	n	n	n	n
Cc1ccc2[nH]c(=O)c(C(c3nnnn3C3CCCC3)N(Cc3cccnc3)Cc3ccco3)cc2c1 (stereo not given)	85	n	x	n	n	n
Cc1nc(SCC(=O)NCc2ccco2)c2c(C)c(C)sc2n1	n	n	x	n	n	n
Cc1ccc(NCC(=O)N/N=C\c2ccc([N+](=O)[O-])o2)cc1	100.1	n	n	n	n	n
CCOC(=O)c1cc(-c2cccs2)nc2c1c(C)nn2-c1ccccn1	n	n	n	n	69	n
C=CCN(CC=C)CCOc1cccc(Oc2ccccc2)c1	97	n	n	n	n	n
CCCCn1c(=O)c(C(=O)N/N=C/c2ccc(F)cc2)c(O)c2ccccc21	n	x	n	n	n	x
Cc1sc2ncnc(N/N=C/c3ccccc3O)c2c1C	100	n	n	n	n	n
COc1ccc(-c2c3c([nH]c(=S)c2C#N)CCC3)cc1	n	n	n	5	n	n
CCc1cc(C(=O)N2CCc3c([nH]c4ccccc34)C2c2ccc(OC)cc2F)no1 (stereo not given)	n	n	x	n	n	n
CC(/C=N/n1c(C2CCCCC2)n[nH]c1=S)=C\c1ccccc1	n	n	x	n	89	n
CCOC(=O)N1CCN(C(=O)c2ccc3c(=O)n(-c4ccc(OC)cc4OC)c(=S)[nH]c3c2)CC1	n	n	n	n	n	n
CCOC(=O)N1CCN(C(=O)CS(=O)(=O)c2cn(Cc3ccc(F)cc3)c3ccccc23)CC1	x	x	x	n	x	x
c1ccc(NC2=Nc3cccc4cccc2c34)cc1	n	n	n	n	n	n
CN(CCCC[C@H](CNCc1ccc(-c2ccccc2)cc1)N1C[C@H](c2ccccc2)N(CCc2ccc(Cl)c(Cl)c2)C(=O)C1=O)Cc1ccc(-c2ccccc2)cc1	x	x	x	n	x	x
O=C(C1CC1)N1CCc2sccc2C1c1ccc(Cl)cc1 (stereo not given)	x	x	x	n	x	x
COC(=O)c1cc(=O)n(Cc2ccco2)c(=Nc2ccc(F)c(Cl)c2)s1	100	n	x	x	n	n
Cc1c(NC(=O)c2noc3c2CCc2ccccc2-3)c(=O)n(-c2ccccc2)n1C	n	x	x	-3.35	n	x
Cc1ccc(NC(=S)NC(=O)c2sc3ccccc3c2Cl)c(C(=O)O)c1	n	n	4.5	60	n	n
SMILES	Lmaj promast	Diaph act CS	ROMK mod	KCC2 mod	WT yeast gro inh	Diaphorase inh
COc1ccccc1C(=O)NC(=Nc1nc2ccccc2o1)NC(=O)c1ccccc1OC	100	n	n	n	n	n
O=C(/C(C=Nc1cc2c(oc1=O)CCCC2=O)=C(\O)c1ccccc1)c1ccccc1	n	n	n	n	n	n
CCOC(=O)Cn1nnnc1CN(Cc1cccs1)Cc1cc2cc(C)ccc2[nH]c1=O	n	n	n	n	n	n
COc1cc(/C=C/C(=O)OCC(=O)NCc2cccs2)ccc1OCC#N	n	n	n	n	n	n
COc1ccc(CN2C(=O)c3ccccc3C2=O)cc1C(=O)Nc1ccc(C)cc1C	n	n	n	n	n	n
COc1ccc(/C=C2\CCCC3C2=NN(C(=O)CSc2ncn[nH]2)C3c2ccc(OC)cc2)cc1 (stereo not given)	91	n	n	n	n	n
N#Cc1ccc(C(=O)Nc2nnc(-c3cccs3)o2)cc1	97.8	n	x	6.75	n	n
Cc1nnc(Cl)c2nn(-c3ccccc3F)c(C)c12	n	n	n	n	n	n
COc1cccc(/C(C)=N/NC(=O)Cc2c(C)[nH][nH]c2=O)c1	n	n	n	n	n	n
CCOC(=O)N1CCN(CC(=O)N2CCC(C(N)=O)CC2)CC1	n	n	n	n	n	n
CCOCCCNC(=O)CCCn1nc(C)n2c(cc3sccc32)c1=O	n	n	x	n	n	n
CCO[C@@H]1OC(C(=O)N2CCN(Cc3ccc4c(c3)OCO4)CC2)=C[C@H](c2csc3ccccc23)[C@H]1CCCO	72	n	x	n	n	n
COCCn1c(=O)[nH]c(=O)c2c(C(F)(F)F)cc(-c3cccs3)nc21	n	n	x	n	n	n
C=C(C)C1CC=C(C)/C(=N/NC(=O)CNc2ccc(OCC)cc2)C1 (stereo not given)	99.5	n	n	n	n	n
COc1ccc(C(=O)ON=C2C=C(C)C(=O)C(C)=C2)cc1	100	n	x	n	n	n
CCOc1cc(-c2nc(-c3ccc(OC)cc3)no2)cc(OCC)c1OCC	n	n	n	n	n	n
CC1SC(C)C(=O)N(CC(=O)NCc2ccc(F)cc2)C1=O (stereo not given)	n	n	n	n	n	n
CCc1ccc2[nH]c(=O)c(CN(Cc3ccccc3)C(=O)Nc3ccccc3OC)cc2c1	63.6	n	n	n	n	n
CCC(C)Nc1nc(OCC(F)(F)F)nc(OCC(F)(F)F)n1 (stereo not given)	n	n	x	n	n	n
COC(=O)c1cn(C(=O)OC)c2ccccc12	n	n	n	x	66	n
COC(=O)CNC(c1ccccc1)c1cc(Cl)ccc1NC(=O)c1cccc(Cl)c1 (stereo not given)	n	n	n	n	58	n
O=C(N=NC(=O)c1ccc2c(O)n(CC3CCCO3)c(O)c2c1)c1cccnc1 (stereo not given)	x	x	x	n	x	x
COc1cc(OC)cc(-c2nnc(Sc3ccc(C=O)cc3[N+](=O)[O-])o2)c1	52	n	x	x	n	n
Nc1nc(CN2CCC(Cc3ccccc3)CC2)nc(Nc2ccccc2)n1	100	n	n	n	n	n
N=C(N)N=Nc1c(O)[nH]c2ccc(Br)cc12	n	n	n	n	n	n
SMILES	Lmaj promast	Diaph act CS	ROMK mod	KCC2 mod	WT yeast gro inh	Diaphorase inh
Cc1cccc(Sc2nc(-c3ccccc3)ccc2C#N)c1	n	n	n	x	n	n
Cn1c(=O)c2c(n(Cc3ccccc3)c1=O)NC(=O)C2CC(=O)NCc1cccc(Cl)c1 (stereo not given)	n	n	x	n	n	n
Cc1c(N2C(=O)/C(=C/C3CC=CCC3)SC2=S)c(=O)n(-c2ccccc2)n1C (stereo not given)	x	x	x	n	x	x
CCN(CC)c1ccc(CNc2nc3ccccc3n2CC)cc1	x	x	n	n	x	x
COc1ccc(OCC(O)Cn2ccnc2C)cc1 (stereo not given)	67.0	n	x	n	n	n
CN(c1ccc(C(=O)NCCSCc2ccccc2)cc1)S(=O)(=O)c1ccccc1	82	n	n	n	n	n
